In PubChem BioAssay AID651575 (The Scripps Research Institute Molecular Screening Center, 2012):

Test system: Huh-7.5 HCV J6/JFH-1 infection, RT-qPCR viral RNA, 48 h
Test: blockade of HCV J6/JFH-1 infection of hepatoma cells – cell-based, RT-qPCR viral RNA, Huh-7.5, powder samples, counter-screen for HCV core dimerization inhibitor project, late-stage follow-up (AID 651575)
In short: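 Material: Huh-7.5 cells infected with HCV genotype 2a J6/JFH-1; also added: HCV 2a J6/JFH-1 virus added together with compound; dosing: 6 tenfold doses, top 100 µM; incubation: 24 h infection with compound, then 48 h compound; signal: Taqman real-time RT-qPCR of HCV RNA, Ct values; repeats: triplicates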

| SMILES | IC50 [nM] |
| --- | --- |
| Cc1ccc(Cc2c(C)nc3nc(SCC(=O)NCCN4CCCN(S(C)(=O)=O)CC4)nn3c2C)cc1 | 1240 |
| Cc1ccc(Cc2c(CCc3ccccc3)nc3nc(SC(Cc4ccccc4)C(=O)NCCN4CCOCC4)nn3c2C)cc1 (centres undefined) | 286 |
| Cc1ccc(Cc2c(C)nc3nc(SCC(=O)NCCN4CCN(Cc5ccc(F)cc5)CC4)nn3c2C)cc1 | 32 |
| Cc1ccc(Cc2c(C)nc3nc(SCC(=O)NCCN4CCCN(S(=O)(=O)c5ccc(C)cc5)CC4)nn3c2C)cc1 | 4 |
| Cc1ccc(Cc2c(C)nc3nc(SCC(=O)NCCN4CCOCC4)nn3c2C)cc1 | 312 |
| Cc1ccc(Cc2c(C)nc3nc(SCC(=O)NCCN4CCCCCC4)nn3c2C)cc1 | 191 |
| Cc1ccc(Cc2c(C)nc3nc(SCC(=O)NCCN4CCNCC4)nn3c2C)cc1 | 2 |
| Cc1ccc(Cc2c(C)nc3nc(SCC(=O)NCCN4CCCN(S(=O)(=O)c5ccccc5)CC4)nn3c2C)cc1 | 665 |
| Cc1ccc(Cc2c(C)nc3nc(SCC(=O)NCCN4CCN(CCc5ccccc5)CC4)nn3c2C)cc1 | 294 |
